The source of these data is ChEMBL document CHEMBL4118075, “Thiophene/thiazole-benzene replacement on guanidine derivatives targeting α2-Adrenoceptors” (Eur J Med Chem, 2017).

What is called Ki is a dissociation constant, usually derived from enzyme kinetics or from competition with a known ligand. By Emax is commonly meant the maximal effect, on the per cent scale that the assay sets. In general, EC50 refers to the concentration giving half of the maximal effect.

The target of assay [1] is T1, Adrenergic receptor alpha-2 (Homo sapiens, UniProt P08913+P18825+P18089).
T1 sequence (P08913 whole entry): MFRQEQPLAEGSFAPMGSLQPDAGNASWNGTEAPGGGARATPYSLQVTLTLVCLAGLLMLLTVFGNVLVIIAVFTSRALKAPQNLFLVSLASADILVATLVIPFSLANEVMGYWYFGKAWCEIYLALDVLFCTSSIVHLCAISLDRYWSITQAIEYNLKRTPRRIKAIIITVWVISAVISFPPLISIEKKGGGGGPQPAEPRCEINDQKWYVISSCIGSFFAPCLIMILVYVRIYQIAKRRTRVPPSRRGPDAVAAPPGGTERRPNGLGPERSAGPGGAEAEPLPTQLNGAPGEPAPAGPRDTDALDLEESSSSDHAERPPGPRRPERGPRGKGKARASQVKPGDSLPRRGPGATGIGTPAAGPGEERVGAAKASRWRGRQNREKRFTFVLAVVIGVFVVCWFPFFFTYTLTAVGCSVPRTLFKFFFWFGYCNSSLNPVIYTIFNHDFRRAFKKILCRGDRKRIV
T1 sequence (P18825 whole entry): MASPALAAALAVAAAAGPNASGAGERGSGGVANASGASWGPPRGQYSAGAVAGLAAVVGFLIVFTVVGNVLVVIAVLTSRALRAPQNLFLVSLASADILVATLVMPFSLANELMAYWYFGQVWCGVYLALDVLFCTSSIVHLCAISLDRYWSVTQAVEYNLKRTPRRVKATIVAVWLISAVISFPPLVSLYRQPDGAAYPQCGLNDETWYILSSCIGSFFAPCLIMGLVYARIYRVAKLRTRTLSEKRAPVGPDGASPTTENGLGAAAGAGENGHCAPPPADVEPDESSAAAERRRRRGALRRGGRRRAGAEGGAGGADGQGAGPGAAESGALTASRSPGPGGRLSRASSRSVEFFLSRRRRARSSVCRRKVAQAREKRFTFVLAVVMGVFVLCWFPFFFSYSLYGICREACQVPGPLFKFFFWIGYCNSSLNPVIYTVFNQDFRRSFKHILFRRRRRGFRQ
T1 sequence (P18089 whole entry): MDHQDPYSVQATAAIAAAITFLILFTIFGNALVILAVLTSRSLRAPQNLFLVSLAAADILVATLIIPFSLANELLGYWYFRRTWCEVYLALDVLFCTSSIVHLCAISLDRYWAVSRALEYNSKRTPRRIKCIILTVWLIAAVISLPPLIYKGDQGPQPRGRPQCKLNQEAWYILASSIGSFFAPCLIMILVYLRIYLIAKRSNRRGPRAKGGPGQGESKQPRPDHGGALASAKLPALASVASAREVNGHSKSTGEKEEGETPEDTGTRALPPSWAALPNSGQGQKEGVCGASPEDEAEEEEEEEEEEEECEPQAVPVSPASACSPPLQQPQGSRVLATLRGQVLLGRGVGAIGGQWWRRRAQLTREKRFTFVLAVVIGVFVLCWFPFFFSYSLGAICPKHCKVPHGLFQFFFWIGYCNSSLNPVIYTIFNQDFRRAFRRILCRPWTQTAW
In words: Displacement of [3H]RX821002 from alpha2 adrenergic receptor in human brain prefrontal cortex membranes after 30 mins by microbeta liquid scintillation spectrometry. Also noted: species or system Membrane. The gist of the method:
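Competition binding on post-mortem human PFC P2 membranes in 50 mM Tris-HCl pH 7.5. [3H]RX821002 at 2 nM; competitor at 10 concentrations from 10⁻¹² to 10⁻³ M; 30 min at 25 °C. Vacuum filtration on GF/C, scintillation counting. Nonspecific binding defined with adrenaline 10⁻⁵ M. Ki from nonlinear regression with a one-site model.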
In general terms: In a radioligand displacement assay an active substance lowers the binding of a labelled ligand.

The target of assay [2] is T2, Adrenergic receptor alpha-2 (Homo sapiens) (UniProt P08913+P18825+P18089). The experiment in a line: Activity at alpha2 adrenergic receptor in human brain prefrontal cortex membranes assessed as effect on UK14304-induced [35S]GTPgammaS binding at 10^-5 M after 120 mins by microbeta liquid scintillation spectrometry (reference value: 132 +/- 2%). In kind it is functional. Conditions: Membrane. (GTPγS resists hydrolysis and so accumulates on activated G proteins.)

Assay [3] concerns the target T2, Adrenergic receptor alpha-2 (Homo sapiens). The experiment in a line: Agonist activity at alpha2 adrenergic receptor in human brain prefrontal cortex membranes assessed as stimulation of [35S]GTPgammaS binding at 10^-12 to 10^-3 M after 120 mins by microbeta liquid scintillation spectrometry. It is filed as functional. The note with it: Membrane. The method, boiled down: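 GTPγS exchange in human prefrontal cortex P2 membranes (20 µg/well) with 0.5 nM [35S]GTPγS, in EGTA/MgCl₂/100 mM NaCl/GDP/Tris pH 7.4 buffer. Ten concentrations from 10⁻¹² to 10⁻³ M; 30 °C for 120 min with shaking. Filtered on GF/C and scintillation counted; nonspecific binding with 10 µM GTPγS. EC50 and Emax expressed as % over basal binding.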

Assay [4] concerns the target T1, Adrenergic receptor alpha-2. The experiment in a line: Activity at alpha2 adrenergic receptor in human brain prefrontal cortex membranes assessed as effect on UK14304-induced [35S]GTPgammaS binding by measuring UK14304 EC50 at 10^-5 M after 120 mins by microbeta liquid scintillation spectrometry (reference value: 0.4 +/- 0.01 uM). It is filed as functional, Membrane.

Assay [5] concerns the target T2, Adrenergic receptor alpha-2 (Homo sapiens). The experiment in a line: Agonist activity at alpha2 adrenergic receptor in human brain prefrontal cortex membranes assessed as stimulation of [35S]GTPgammaS binding at 10^-5 M after 120 mins in presence of antagonist RX821002 by microbeta liquid scintillation spectrometry. Conditions: Membrane. In kind it is functional.

Active and inactive are the calls of the source. No cut-off for these calls is given here. Bounds are passed on as bounds.

Regarding `Cl.N=C(N)Nc1cc2c(s1)CCCC2`, the Ki in assay [1] was 31.3 nM. The Emax in assay [2] came out at 111%. The result in assay [3] was inactive. In assay [4], the EC50 was 800 nM.

Consider `Cl.N=C(N)Nc1cc2c(s1)CCC2`, for which the Ki in assay [1] was 87.9 nM. For the same molecule, in assay [2], the Emax was found to be 111%. In assay [3], the result was inactive. The EC50 in assay [4] was 500 nM.

In turn, `Cl.N=C(N)NCCc1cccs1` had a Ki in assay [1] of 751 nM. Further, in assay [2], the Emax is 117%. Besides, the EC50 in assay [4] turned out to be 1700 nM.

Consider `COC(=O)c1ccsc1NC(=N)N.Cl`, for which the Ki in assay [1] is on record as above 100000 nM.

As to `Cl.N#Cc1c(NC(=N)N)sc2c1CCC2`, the Ki in assay [1] came to 2215 nM.

In turn, `Cl.N#Cc1c(NC(=N)N)sc2c1CCCCC2` yielded a Ki in assay [1] of 1198 nM.

As for `CCOC(=O)c1c(NC(=N)N)sc2c1CCCCC2.Cl`, the Ki in assay [1] is above 100000 nM.

Consider `Cl.N#Cc1c(NC(=N)N)sc2c1CCCC2`, for which the Ki in assay [1] came out at 733 nM. Further, the Emax in assay [2] was 128%. Moreover, the outcome in assay [3] was inactive. Besides, the half-maximal effective concentration (EC50) in assay [4] amounted to 6600 nM.

The molecule `Cl.N=C(N)NCc1cccs1` registered a Ki in assay [1] of 3928 nM.

In assay [1], `Cl.N=C(N)Nc1nc2c(s1)CCCC2` gave a Ki of 1205 nM. Also, in assay [2], the Emax is 105%. Further, the outcome in assay [3] was inactive. Moreover, in assay [4], the EC50 came out at 11400 nM.

As to `COC(=O)c1sccc1NC(=N)N.Cl`, the Ki in assay [1] is above 100000 nM.

On to `Cl.N=C(N)Nc1cc2c(s1)CCCCC2`, for which the Ki in assay [1] is listed as 156 nM. Further, in assay [2], the Emax came to 124%. Besides, in assay [3], the outcome was Active. Also, the EC50 in assay [4] was 10700 nM. Moreover, the result in assay [5] was inactive.

Regarding `Cl.N=C(N)Nc1nc2c(s1)CCC2`, the Ki in assay [1] is on record as 706 nM. For the same molecule, the Emax in assay [2] came out at 126%. For the same molecule, the result in assay [3] was inactive. The EC50 in assay [4] worked out at 1500 nM.

Take `Cl.N=C(N)Nc1ccsc1`: in assay [1], the Ki is given as 1968 nM.

As to `CCOC(=O)c1c(C)csc1NC(=N)N.Cl`, the inhibitory constant (Ki) in assay [1] came to 66530 nM.

As to `CCOC(=O)c1c(NC(=N)N)sc2c1CCC2.Cl`, the Ki in assay [1] was found to be 30150 nM.

Molecule `CCOC(=O)c1c(NC(=N)N)sc2c1CCCC2.Cl` came in with a Ki in assay [1] of 9086 nM.
